The list is not random: actives were taken first. Their share in the collection is about 1.7%.
M1 ag parental – nonselective activator or artifact in parental CHO-K1 cells; Fluo-8 calcium fluorescence; scaled to maximal ATP response, vehicle zero; activation, % at 3 µM; hit rate 0.48% among 360,000; in the data active means activation above about 15%;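 further: untransfected CHO-K1 host cells lacking M1 receptor as counterscreen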
CHRM5 antagonist – CHRM5 antagonism in calcium assay; CHO-hM5 cells, Fluo-8 calcium fluorescence, ACh EC80; P08912; hit rate 0.59% among 360,000; inhibition, % at 3 µM;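 active means inhibition above a per-plate cutoff, the mean of that plate's test compounds plus 3 SD, cut at about 27% in these data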;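 further: 0% = acetylcholine EC80 with DMSO and 100% = DMSO without agonist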
Target sequence (P08912 whole entry, looked up): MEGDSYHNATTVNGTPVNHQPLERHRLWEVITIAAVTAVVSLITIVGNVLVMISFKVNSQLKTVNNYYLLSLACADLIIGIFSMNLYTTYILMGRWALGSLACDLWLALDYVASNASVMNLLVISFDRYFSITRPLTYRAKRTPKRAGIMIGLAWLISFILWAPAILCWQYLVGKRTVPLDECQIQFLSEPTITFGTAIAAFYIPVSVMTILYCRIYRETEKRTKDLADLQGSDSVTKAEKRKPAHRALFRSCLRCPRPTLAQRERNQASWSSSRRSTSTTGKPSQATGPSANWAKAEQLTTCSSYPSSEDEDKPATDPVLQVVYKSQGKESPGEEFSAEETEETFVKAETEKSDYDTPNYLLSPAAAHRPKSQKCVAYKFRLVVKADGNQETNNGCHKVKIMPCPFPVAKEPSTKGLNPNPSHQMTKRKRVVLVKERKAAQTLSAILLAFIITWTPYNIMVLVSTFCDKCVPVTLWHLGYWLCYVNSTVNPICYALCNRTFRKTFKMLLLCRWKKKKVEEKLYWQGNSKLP
CHO-K1 Ca PAM – M1 PAM counterscreen hit in parental CHO-K1 cells | ATP EC20, Fluo-8 calcium fluorescence; 0% at ATP EC20, 100% at ATP max | activation, % at 3 µM | hit rate 0.02% among 360,000 | AID 602247;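 active means activation above the run cutoff, the mean activation of all test compounds plus 3 SD, cut at about 40% in these data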;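 further: peak over basal fluorescence ratio in a 140 s read after ATP addition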
M5 PAM – positive allosteric modulators of human muscarinic M5 receptor. P08912. CHO-K1 hM5, Fluo-8 calcium, ACh EC20 PAM; 0% = ACh EC20, 100% = ACh EC100. activation, % at 3 µM. hit rate 0.3% among 360,000;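 active means activation above the run cutoff, the mean activation of all test compounds plus 3 SD, cut at about 18% in these data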
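Assay system: CHO-K1 hM5 cells. Also added: acetylcholine at EC20 concentration, added after compound. Dosing: 3 µM, single dose. Times: compound preincubation 140 s before EC20 acetylcholine addition. Signal: Fluo-8 calcium fluorescence. Measure: % activation relative to EC20 and EC100 ACh responses. Repeats: singlicate, one well per test compound.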
CHRM5 agonist – CHRM5 agonism in calcium assay; hit rate 0.19% among 360,000; P08912; AID 624037; CHO-K1 hM5 cells, Fluo-8 calcium fluorescence; 0% DMSO wells, 100% maximal acetylcholine response; activation, % at 3 µM;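 active means activation above the run's mean over test compounds plus 3 SD, cut at about 23% in these data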;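 further: signal is peak over basal fluorescence ratio across the kinetic read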
CHO-K1 Ca antag – counter-screen for M1 antagonists: effect in parental CHO-K1 cells; ATP-induced calcium, Fluo-8 fluorescence; inhibition, % at 3 µM; hit rate 0.6% among 360,000;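 active means inhibition above a per-plate cutoff, the plate's mean sample inhibition plus 3 SD, cut at about 24% in these data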;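 further: 0% = DMSO plus EC80 ATP and 100% = DMSO alone without ATP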
* = called active by the depositor.

SMILES	M1 ag parental	CHRM5 antagonist	CHO-K1 Ca PAM	M5 PAM	CHRM5 agonist	CHO-K1 Ca antag
Cc1cc(N2CCN(c3ccccc3)CC2)nc2ccccc12	23.9*	9.0	21.8	0.1	4.7	-10.1
CCCCCCCCCCOC(=O)Cn1c(COc2cccc(C)c2)[n+](C)c2ccccc21	-0.4	19.4	4.4	-19.6	-25.3	8.8
O=C(NCc1cccc(F)c1)c1cccc2c1C(=O)c1ccc(N3CCCC3)cc1S2(=O)=O	13.2	16.6	13.1	-36.2	35.2*	-7.3
CCOC(=O)C1=C(CC)Nc2ccccc2N=C1NC(=O)c1ccc(OC)c(S(=O)(=O)N2CCCCC2C)c1 (stereo unspecified)	0.3	2.8	4.9	7.3	-2.4	-11.1
CCCNC(=O)c1nnsc1Sc1ccc(Cl)cc1	0.2	-3.5	18.0	-4.6	-6.4	-2.3
Cc1cc(C)nc(NC(=O)c2cc(Br)ccc2Cl)n1	2.1	3.7	23.6	1.9	-0.1	-17.6
NC(=O)c1ccc[n+](CC(=O)c2ccc(Cl)c(Cl)c2)c1	0.4	1.5	-2.7	3.3	-0.6	-5.7
COc1cccc(-c2cc(C(=O)N3CCN(c4ncccn4)CC3)c3ccccc3n2)c1	4.4	16.5	-11.3	-15.9	3.8	33.7*
O=C(Nc1c(F)cc(F)cc1Br)c1ccco1	0.4	-10.3	14.8	9.2	2.7	-24.8
CC(=O)c1sc(NC(=O)C2(F)C(F)(F)C(F)(F)C(F)(F)C(F)(F)C2(F)F)nc1C	12.6	28.8*	1.9	-11.1	7.8	25.6*
O=C1C=C(NC(=O)Nc2ccc(Cl)c(Cl)c2)CCC1	7.1	23.3	-1.6	-17.9	5.6	29.9*
CC(=O)c1ccc(NC(=S)NC(C)c2ccc(Cl)cc2Cl)cc1 (stereo unspecified)	3.7	29.1*	-10.5	-15.2	14.3	11.9
COC(=O)c1c(C)nn(-c2ccccc2)c1-n1cccc1	-0.2	-1.2	-6.3	4.1	-6.1	5.3
COc1ccc(N(CC(=O)NCCc2ccccc2)C(=O)c2csnn2)cc1	0.4	32.3*	-9.9	-10.9	-3.5	-15.7
CS/C(=N\NC(N)=O)c1ccccc1	0.7	-8.4	12.6	5.9	-2.6	-2.8
COc1ccc(-n2c(SCC(=O)N(C)C3CCS(=O)(=O)C3)nc3ccc(O)cc3c2=O)cc1OC (stereo unspecified)	0.1	29.3*	-3.5	-8.2	-1.5	-1.3
O=C(Cc1ccc([N+](=O)[O-])cc1)Nc1cc(C(F)(F)F)cc(C(F)(F)F)c1	3.2	18.8	-21.4	-13.8	-1.4	29.2*
CCOC(=O)c1sc(NC(=O)c2ccc(S(=O)(=O)N(CC)CC)cc2)nc1C	0.7	-5.5	0.2	-0.4	2.4	0.8
Cc1cccc(NC(=O)CNC(=O)COC(=O)c2ccco2)c1C	5.8	12.5	11.7	-2.5	3.9	-0.1
COc1cccc(N=C2NC(=O)/C(=C/c3cc([N+](=O)[O-])ccc3O)S2)c1	1.3	2.1	-2.3	0.7	0.7	-9.0
COc1ccc(-c2cc(C(F)(F)F)nc(S(=O)(=O)CCCC(=O)Nc3cccc(O)c3)n2)cc1OC	4.3	27.2*	6.3	-10.7	-1.3	3.4
Oc1ccc2ccccc2c1-c1sc(Nc2ccccc2)n[n+]1-c1ccc(F)cc1	0.9	15.9	3.8	1.9	0.7	-9.0
CC(C)(C)C1CCC(CN2C(Nc3ccccc3)=NC[C@@H]2Cc2ccccc2)CC1 (stereo partly specified)	16.6*	28.0*	19.6	-20.0	-1.5	4.7
COc1ccc(C2CC(c3cccs3)=NN2C(=O)CSc2nnnn2C)cc1OC (stereo unspecified)	15.3*	-10.3	7.8	1.9	-2.4	5.6
CC(=O)Nc1ccc(S(=O)(=O)n2cnc(C)c2)cc1	-0.1	6.8	17.9	4.8	-0.8	-1.0
SMILES	M1 ag parental	CHRM5 antagonist	CHO-K1 Ca PAM	M5 PAM	CHRM5 agonist	CHO-K1 Ca antag
CC1CC2(CCCCC2)N2C(=O)C(=O)c3cccc1c32 (stereo unspecified)	-1.3	-5.5	17.7	-10.9	62.7*	-13.2
CCOc1ccc(Br)cc1S(=O)(=O)Nc1ccc(Cl)c(S(=O)(=O)N(C)C)c1	2.5	8.7	4.9	-6.7	2.5	4.3
Cc1ccc(C(OCC(C)(C)C[N+](C)(C)C)c2ccccc2)cc1 (stereo unspecified)	-0.5	93.8*	-14.6	-21.2	-11.0	19.1
COCC(C)n1c(C)cc(C(=O)CSc2nnnn2-c2ccc(O)cc2)c1C (stereo unspecified)	1.4	-4.6	16.3	-1.7	1.9	-7.2
COc1ccc(-c2cc(C(F)(F)F)n3nc(C(=O)Nc4c(C)n(C)n(-c5ccccc5)c4=O)c(Cl)c3n2)cc1	0.0	5.0	-15.5	-0.9	-2.5	26.0*
COCc1ccc(C(=O)Nc2ccccc2C(=O)NCc2cccnc2)cc1	2.4	8.6	-3.8	-1.9	-2.1	-16.4
Oc1c(N=Nc2ccccn2)ccc2ccccc12	0.1	33.2*	6.0	-14.0	-7.1	11.3
N#Cc1c(N)[nH]c(=S)c(C#N)c1-c1ccccc1	0.2	-0.5	-3.6	-1.1	1.0	24.1*
CC(C)(C)S(=O)N1Cc2cc(C(=O)NCc3ccc(Oc4ccccc4)cc3)nc(-c3cccc(-c4cc5ccccc5o4)c3)c2[C@H]1CCO (stereo partly specified)	1.2	2.3	20.8	0.5	7.0	-0.8
CCN(CC)c1ccc(/C=C/C(=O)c2ccc(Br)cc2)cc1	111.2*	66.6*	-3.9	-18.4	112.8*	72.8*
COc1ccc(CNC(=O)COc2cc3c(c4oc(=O)cc(C)c24)CCC(C)(C)O3)cc1OC	1.7	1.3	18.7	-4.5	2.4	-11.3
COc1ccc(NC(=O)CN(C)C(=O)CCC2CCCC2)cc1	0.1	29.6*	-5.3	-7.7	-1.4	-4.1
CCN(CC(=O)Nc1cc(Cl)ccc1C)C(=O)C1CCN(c2ncnc3sc(C)c(C)c23)CC1	5.2	27.3*	-11.3	-17.8	2.3	3.9
COc1ccc(CNC(=O)C2CC(c3ccccc3[N+](=O)[O-])=NO2)cc1 (stereo unspecified)	-0.8	7.9	-9.0	0.9	-3.2	-5.1
O=C(c1cccc2c1-c1ccccc1/C2=N/O)N1CCCCC1	0.1	1.2	-7.4	-1.5	-1.9	24.9*
CCCC(c1nnnn1Cc1ccc(OC)cc1)N1CCC(C(N)=O)CC1 (stereo unspecified)	0.9	-1.2	23.5	4.1	-5.1	-4.3
COc1ccc(Nc2nc(OC)nc(OC)n2)cc1	1.2	5.1	10.7	-1.6	-1.0	-3.9
COc1ccc(NC(=O)CN(C)C(=O)c2cc(-c3ccncc3)nc3ccccc23)cc1	7.4	23.5	6.8	-8.9	0.6	-0.4
Cc1cc(OCC(=O)NCC2CCC(C(=O)O)CC2)c2c(C)cc(=O)oc2c1 (stereo unspecified)	0.1	2.6	-5.7	-2.1	0.9	13.7
COc1ccc(/C=C/C(=O)O)cc1S(=O)(=O)NCc1ccco1	0.3	-1.5	-7.2	24.8*	7.8	1.7
O=C(Nc1nc2c(F)cc(F)cc2s1)C1CC1	2.0	12.1	-4.8	-14.9	2.0	31.4*
COc1cc(C(=O)COC(=O)c2ccncc2)cc(OC)c1OC	-0.1	3.4	-2.7	-1.6	-1.1	5.0
